In ChEMBL document CHEMBL3792300, “Tuning Side Arm Electronics in Unsymmetrical Cyclotriazadisulfonamide (CADA) Endoplasmic Reticulum (ER) Translocation Inhibitors to Improve their Human Cluster of Differentiation 4 (CD4) Receptor Down-Modulating Potencies” (J Med Chem, 2016) one finds IC50, CC50 and Activity data, which are given here for two compounds.

Data set [1] is described as follows: Binding affinity to human CD4 signal peptide expressed in CHO cells assessed as down-modulation of YFP-fused CD4 expression after 24 hrs by flow cytometric analysis. It is filed as cell-based. Put shortly:
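CHO cells stably expressing human CD4 fused C-terminally to YFP, treated 24 h at 37 °C with 1:5 serial dilutions. Washed, fixed in 1% formaldehyde, flow cytometry with 488 nm excitation and YFP in FL-1. YFP median fluorescence as % of untreated cells after subtracting non-transfected background. IC50 = 50% decrease; mean ± SD, n ≥ 3.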
Background: Flow cytometry measures light scatter and fluorescence of single cells or particles in a stream.

Data set [2] concerns Human immunodeficiency virus 1. Nature of the data set: Antiviral activity against CXCR4 using HIV-1 NL4.3 infected in human MT4 cells assessed as reduction of viral replication preincubated for 15 mins with cells followed by viral infection measured after 4 days by MTS/PES method. In kind it is functional, organism-based. Particulars: Human immunodeficiency virus 1, NL4.3, MT4. An outline of the steps:
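MT-4 T cells at 3.75×10⁵ cells/mL in RPMI 1640 with 10% FBS and 2 mM L-glutamine, exposed to compounds for 15 min, then infected with HIV-1 NL4.3 (30 pg/well) at 37 °C. After 4 days, viability by MTS/PES absorbance at 490 and 700 nm, used to derive IC50 for viral replication. Mean ± SD, n = 2 or 3.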

The test system of a further data set is MT4. Description: Cytotoxicity against human MT4 cells after 48 hrs by MTS/PES method. It is filed as cell-based. Particulars: mt4, 48 h. An outline of the steps: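 MT-4 cells at 10⁴ per well in DMEM with 10% FBS and 10 mM HEPES, incubated with compounds 48 h at 37 °C. Viability by MTS/PES; CC50 taken as the concentration reducing viability by 50%.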
For a further data set, the system named is CHO. Nature of the data set: Binding affinity to human CD4 signal peptide expressed in CHO cells assessed as down-modulation of YFP-fused CD4 expression at 50 uM after 24 hrs by flow cytometric analysis. In kind it is cell-based. An outline of the steps: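 Stably CD4-YFP-expressing CHO cells, 24 h at 37 °C, 50 μM as the highest concentration tested. Washed, fixed in 1% formaldehyde, YFP read by flow cytometry (488 nm, FL-1). Median fluorescence versus untreated cells, background of non-transfected cells subtracted. Given as % CD4 down-modulation at 50 μM.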

As for `C=C1CN(C(=O)c2ccc([N+](=O)[O-])cc2)CCCN(Cc2ccccc2)CCCN(S(=O)(=O)c2ccc(C)cc2)C1`, the IC50 in data set [1] and in data set [2] was above 50 µM each time. The CC50 in the data set with MT4 is above 150 µM. Further, the Activity in the data set on CHO was determined as 39%.
On to `C=C1CNCCCN(Cc2ccccc2)CCCN(S(=O)(=O)c2ccc(C)cc2)C1`, for which, in data set [1], the IC50 was above 50 µM. In the data set with MT4, this compound displayed a CC50 above 150 µM. Also, in the data set with CHO, the Activity was found to be 20%.

In general, IC50 refers to the concentration that inhibits the measured activity by half. As usually defined, the CC50 is the concentration at which the toxic effect on the cells reaches its halfway point.
